Results pooled from the literature.
Lines come from different studies, so protocols differ.
Target: Tyrosine-protein kinase Fgr (FGR, Homo sapiens, UniProt P09769)

Compound | read-out | mode | method | tested at | quantity | value
CC(C)(O)c1cncc(-c2nc3ccc(F)cc3n2C2CC2)c1 | cell-free assay |  | competition with immobilised ligand | 1 µM | remaining binding | 100%
Nc1ncnc2occ(-c3ccc(NC(=O)Nc4cc(C(F)(F)F)ccc4F)cc3)c12 | cell-free assay | inhibitor |  | 20 µM | remaining signal | 5.2%
CCC1(CC)NC(=O)c2c(c3ccc(Cl)c(Cl)c3n2C)C1C#N (stereo not shown) | thermal stability |  | DSF | 10 µM | ΔTm | 0 °C
CCN(CC)CCNC(=O)c1c(C)[nH]c(/C=C2\C(=O)Nc3ccc(F)cc32)c1C | enzyme activity | inhibitor |  | 0.3 µM | inhibition | 77%
Cn1c2c(c3ccc(Cl)c(Cl)c31)C(C#N)C(C)(C)NC2=O (stereo not shown) | thermal stability |  | DSF | 10 µM | ΔTm | 0.1 °C
CNC(=O)c1cc2c(Oc3ccc(NC(=O)C4(C(=O)Nc5ccc(F)cc5)CC4)cc3)ccnc2cc1OC | enzyme activity | inhibitor | radiometric | 1 µM | inhibition | 79%
CNC(=O)c1cc(Oc2ccc(NC(=O)Nc3ccc(Cl)c(C(F)(F)F)c3)cc2)ccn1 | enzyme activity | inhibitor |  | 0.3 µM | inhibition | 10%
CCCOc1ccc(OC)c(F)c1C(=O)c1ccc(C(=O)N[C@@H]2CNC[C@H]2NC(=O)c2ccc3[nH]ncc3c2)cc1 | enzyme activity | inhibitor |  | 10 µM | remaining activity | 65%
CCN1CCC2(CC1)NC(=O)c1c(c3ccc(Cl)c(Cl)c3n1C)C2C#N (racemic) | thermal stability |  | DSF | 10 µM | ΔTm | -0.1 °C
O=C(Nc1cccnn1)N1CC(C/C=C/c2cncc(Oc3ccc(C(F)(F)F)cn3)n2)C1 | cell-free assay |  | competition with immobilised ligand | 1 µM | remaining binding | 100%
COc1cc2ncnc(Nc3ccc(Oc4ccccc4)cc3C)c2cc1OC | enzyme activity | inhibitor |  | 1 µM | inhibition | 98%
O=C(Nc1cnn(-c2csc(C(=O)NC3COC3)c2)c1)Nc1ccccc1Cl | enzyme activity | inhibitor |  | 5 µM | remaining activity | 90%
Cc1ccc(C(=O)Nc2ccc(CN3CCN(C)CC3)c(C(F)(F)F)c2)cc1C#Cc1cnc2cccnn12 | enzyme activity |  |  | 23.5 nM | remaining activity | 10%
O=C(N1CCS(=O)(=O)CC1)N1C[C@H](c2ccc(OC(F)(F)F)cc2)C[C@H](c2nc(C3CC3)no2)C1 | cell-free assay |  | competition with immobilised ligand | 1 µM | remaining binding | 100%
Cc1ccc(C(=O)NCc2ccsc2)cc1C#Cc1cn(C(C)C)c2ncnc(N)c12 | enzyme activity | inhibitor |  | 1 µM | activity vs control | 2%
C[C@H](NC(=O)c1cnc2n1[C@](C)(Cc1ccc(C#N)cc1)C(=O)N2c1cc(Cl)c(F)c(Cl)c1)C(=O)NC1(c2ccccn2)CC1 | cell-free assay |  | competition with immobilised ligand | 1 µM | remaining binding | 100%
Cn1c2c(c3ccc(Cl)c(Cl)c31)C(C#N)C1(CCCC1)NC2=O (stereo not shown) | thermal stability |  | DSF | 10 µM | ΔTm | -0.2 °C
CS(=O)(=O)c1cc(C2(NC(=O)c3cncc4c3cnn4-c3ccc(F)cc3)CC2)ccn1 | cell-free assay |  | competition with immobilised ligand | 1 µM | remaining binding | 100%
O=C1NC(=O)c2cc(Nc3ccc(F)cc3)c(Nc3ccc(F)cc3)cc21 | cell-free assay |  |  | 0.5 µM | remaining signal | 96.3%
